The values that follow come from ChEMBL document CHEMBL4346686, “Discovery and biological evaluation of novel androgen receptor antagonist for castration-resistant prostate cancer” (Eur J Med Chem, 2019).

Test [1] deals with L02. The experiment in a line: Antiproliferative activity against human L02 cells assessed as reduction in cell viability incubated for 6 days by CCK8 assay. The class given is cell-based. The note with it: L02, 144 h. Summed up: (§1)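 Cells seeded (2×10^4 per well for VCaP, 1–3×10^3 for the others) and compound added after 24 h as a 9-point, 3-fold serial dilution. Exposure 6 days, then CCK-8 for 1–4 h and absorbance at 450 nm. IC50 from curve fit, mean of at least two independent experiments run in duplicate.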
(Tetrazolium dyes change colour on reduction, which living cells bring about.)

The subject of test [2] is CWR22R. The experiment in a line: Antiproliferative activity against human 22Rv1 cells assessed as reduction in cell viability incubated for 6 days by CCK8 assay. The class given is functional, cell-based. The conditions noted are these: 22Rv1, 144 h. Summed up: as §1
Test [3] is described as follows: Antiproliferative activity against human LNCaP-AR cells assessed as reduction in cell viability incubated for 6 days by CCK8 assay. The class given is functional, cell-based. The note with it: 144 h. Summed up: as §1
Test [4] concerns PC-3. The experiment in a line: Antiproliferative activity against human PC3 cells assessed as reduction in cell viability incubated for 6 days by CCK8 assay. The conditions noted are these: PC-3, 144 h. The class given is functional, cell-based. Summed up:
as §1

In test [5] the test system is VCaP. The experiment in a line: Antiproliferative activity against human VCaP cells assessed as reduction in cell viability incubated for 6 days by CCK8 assay. The conditions noted are these: 144 h. The class given is functional, cell-based. An outline of the steps: as §1

As to `CCN(c1ccc(C#N)c(Cl)c1)c1cc(-c2ccncc2)ccc1C`, the IC50 in test [1] was 1.73 µM; in test [2], 1.03 µM; in test [3] it was 0.48 µM; in test [4], 3.58 µM; in test [5] it was 2.9 µM.
As to `N#Cc1ccc(N2CCc3cc(-c4cncnc4)ccc32)cc1C(F)(F)F`, the IC50 in test [3] turned out to be 21 µM.
For `CCN(c1ccc(C#N)c(Cl)c1)c1cc(-c2cnc3ccccc3c2)ccc1C`, the values for the IC50 in test [3], in test [4] and in test [5] were 1.98 µM, 3.57 µM and 25.3 µM, respectively.
`CCN(c1ccccn1)c1cc(-c2c(C)noc2C)ccc1C`: the IC50 came out at 4.42 µM in test [1]; 5.43 µM in test [2]; 0.63 µM in test [3]; 4.8 µM in test [4]; 0.87 µM in test [5].
Consider `N#Cc1ccc(N2CCCc3c(-c4ccncc4)cccc32)cc1C(F)(F)F`, for which the IC50 in test [1] is 6.38 µM; in test [2], 15 µM; in test [3], 0.07 µM; in test [4] it was 28.7 µM; in test [5], over 30 µM.
With `N#Cc1ccc(N2CCCc3c(-c4cccnc4)cccc32)cc1C(F)(F)F`, the 50% inhibitory concentration (IC50) in test [1] was determined as 10.5 µM; in test [2], 12.3 µM; in test [3] it was 0.12 µM; in test [4], 7.97 µM; in test [5], 13.5 µM.
As for `CCN(c1cccc(-c2cncnc2)c1)c1ccc(C#N)c(Cl)c1`, the IC50 in test [2] is over 30 µM; in test [3], 0.36 µM; in test [4], over 30 µM; in test [5], over 30 µM.
In the case of `N#Cc1ccc(N2CCc3cc(-c4ccncc4)ccc3C2)cc1C(F)(F)F`, the IC50 in test [2] worked out at 6.94 µM; in test [3], 0.98 µM; in test [5] it was 3.5 µM.
For the molecule `CCN(c1ccc(C#N)c(C(F)(F)F)c1)c1cc(-n2ccnc2)ccc1C`, the IC50 is 16.3 µM in test [2], 0.4 to 0.56 µM in test [3], over 30 µM in test [4] and 3.92 to 30 µM in test [5].
In the case of `CCN(c1ccncc1)c1cc(-c2c(C)noc2C)ccc1C`, the IC50 in test [3] is 2.88 µM; in test [5], 2.01 µM.
`N#Cc1ccc(N2CCc3cc(-c4cccnc4)ccc32)cc1C(F)(F)F`: the IC50 in test [3] was found to be 1.24 µM.
Turning to `Cc1noc(C)c1-c1cccc2c1CCCN2c1ccc(C#N)c(C(F)(F)F)c1`, the IC50 in test [3] is 1.42 µM; in test [5], over 30 µM.
As to `N#Cc1ccc(N2CCc3cc(-c4cncnc4)ccc3C2)cc1C(F)(F)F`, the IC50 in test [3] came to 1.67 µM.
Take `CCN(c1ccc(C#N)c(Cl)c1)c1cc(-n2cccn2)ccc1C`: the IC50 in test [2] was over 30 µM; in test [3], 0.29 µM; in test [4] it was 15.7 µM; in test [5], 2.34 µM.
In the case of `Cn1nccc1-c1cccc2c1CCCN2c1ccc(C#N)c(C(F)(F)F)c1`, the IC50 in test [2] was 10.4 µM; in test [3], 0.24 µM; in test [4] it was 9.8 µM; in test [5] it was over 30 µM.
Turning to `N#Cc1ccc(N2CCc3cc(-c4cccnc4)ccc3C2)cc1C(F)(F)F`, the IC50 in test [2] was found to be 4.79 µM; in test [3], 0.76 µM; in test [5], 2.53 µM.
`CCN(c1cccc(-n2ccnc2)c1)c1ccc(C#N)c(C(F)(F)F)c1`: the IC50 in test [2] was 19 µM; in test [3] it was 0.58 µM; in test [4], over 30 µM; in test [5], over 30 µM.
Regarding `CCN(c1ccc(C#N)c(Cl)c1)c1cc(-c2cccs2)ccc1C`, the figures for the IC50 in test [2], in test [3] and in test [4] were 22 µM, 0.38 µM and over 30 µM, respectively.
Consider `CCN(c1ccc(C#N)c(Cl)c1)c1cc(-c2ccco2)ccc1C`, for which the IC50 was over 30 µM in test [2], 0.49 µM in test [3], over 30 µM in test [4] and over 30 µM in test [5].
For `CCN(c1ccc(C#N)c(Cl)c1)c1cc(-c2ccc(F)nc2)ccc1C`, the IC50 in test [2] was 16.5 µM; in test [3], 0.41 µM; in test [4], over 30 µM; in test [5] it was over 30 µM.
In the case of `N#Cc1ccc(N2CCc3cc(-c4cnc5ccccc5c4)ccc3C2)cc1C(F)(F)F`, the 50% inhibitory concentration (IC50) in test [2] is 25.9 µM; in test [3] it was 0.98 µM; in test [4], 25.1 µM; in test [5], over 30 µM.
Turning to `Cc1noc(C)c1-c1cccc(Oc2ccc(C#N)c(C(F)(F)F)c2)c1`, the IC50 in test [3] stood at 1.67 µM.
In the case of `CCN(c1ccc(C#N)c(Cl)c1)c1cc(-c2cn[nH]c2)ccc1C`, the IC50 in test [2] was over 30 µM; in test [3], 0.7 µM; in test [4], 15.3 µM.
Take `CCN(c1cccc(-n2ccnc2)c1)c1ccc(C#N)c(Cl)c1`: the IC50 in test [1] was 23.2 µM; in test [2], over 30 µM; in test [3], 0.33 µM; in test [4] it was over 30 µM; in test [5] it was over 30 µM.
In the case of `CCN(c1ccc(C#N)c(Cl)c1)c1cc(C2=CCCCC2)ccc1C`, the values for the IC50 in test [3] and in test [5] were 2.55 µM and 20 µM, respectively.
With `CCN(c1ccc(C#N)c(Cl)c1)c1cc(-c2c[nH]nc2C)ccc1C`, the half-inhibitory concentration (IC50) came to 5.78 µM in test [1]; 5.38 µM in test [2]; 0.32 µM in test [3]; 9.03 µM in test [4]; 3.19 µM in test [5].
Take `CCN(c1ccc(C#N)c(Cl)c1)c1cc(-n2ccnc2)ccc1C`: the IC50 in test [1] was 15 µM; in test [2] it was over 30 µM; in test [3], 0.32 µM; in test [4] it was over 30 µM; in test [5] it was over 30 µM.
`CCN(c1cccc(-c2ccccc2)c1)c1ccc(C#N)c(Cl)c1`: in test [3], the IC50 was 1.29 µM.
In the case of `CCN(c1ccc(C#N)c(Cl)c1)c1cc(-c2c(C)noc2C)ccc1C`, the IC50 in test [1] was 8.67 µM; in test [2], 2.99 µM; in test [3], 0.19 µM; in test [4], 4.84 µM; in test [5], 1.2 µM.
`N#Cc1ccc(N2CCc3cc(-c4cnc5ccccc5c4)ccc32)cc1C(F)(F)F`: the IC50 in test [3] was 11.5 µM.
In the case of `CCN(c1ccc(C#N)c(Cl)c1)c1cc(-c2ccoc2)ccc1C`, the IC50 is over 30 µM in test [2], 0.48 µM in test [3], over 30 µM in test [4] and 4.01 µM in test [5].
Consider `CCN(c1ccc(C#N)c(Cl)c1)c1cc(-c2ccccc2)ccc1C`, for which the IC50 in test [1] was over 30 µM; in test [2], over 30 µM; in test [3] it was 2.78 µM; in test [5], over 30 µM.
Take `CCN(c1ccc(C#N)c(Cl)c1)c1cc(-n2cnc3ccccc32)ccc1C`: the IC50 in test [2] turned out to be 3.04 µM; in test [3], 0.39 µM; in test [4], 8.16 µM; in test [5], 8.56 µM.

As usually defined, the IC50 is the concentration needed to halve the response being measured.
